KCNQ1 inh – blocks the human KCNQ1 potassium channel | P51787 | CHO-K1 KCNQ1, FluxOR thallium flux fluorescence; hits give high values | B-score at 10 µM | 1.3% of 310,000 active | AID 2642;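 active = compounds whose thallium flux B-score, printed positive for inhibition, exceeds three library SD while starting fluorescence stays within three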;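 note: channel opened by potassium depolarization with thallium stimulus after 20 min compound exposure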
hERG rescue – compounds protecting human hERG from proarrhythmic drug block; AID 1511; 0.51% of 310,000 active; activation (rescue from dofetilide block), less the hit threshold, % at 10 µM; CHO-hERG, FluxOR thallium flux, dofetilide IC70 present; Q12809;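 active = activation above the mean of controls blocked by dofetilide plus 5 SD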;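 note: thallium influx through hERG after potassium depolarization seen as dye fluorescence rise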
KCNQ1 pot – human KCNQ1 channel potentiation or activation. P51787. CHO-K1 KCNQ1, thallium flux FluxOR fluorescence; hits give high values. B-score at 10 µM. 0.35% of 310,000 active. AID 2648;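 active = fluorescence ratio B-score, a plate-corrected score, at least three library SD, with initial intensity B-score within 5 SD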
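Assay system: CHO-K1 cells stably expressing KCNQ1; Medium: assay buffer with matched DMSO; Also added: K+/Tl+ depolarizing stimulus; Dosing: single dose; Timing: dye 90 min, compound 20 min, room temperature; Measured by: kinetic FluxOR thallium fluorescence, 10-s 1-Hz baseline, 110-s post-stimulus read; Read-out: peak-minus-minimum fluorescence over initial fluorescence, negative-control normalized, B-scored.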
KCNK3 inh – human KCNK3 channel inhibition, primary screen; O14649; AID 602410; CHO-KCNK3 thallium flux, FluxOR fluorescence; hits give low values; 0.84% of 340,000 active; B-score at 10 µM;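 active = B-score under library mean minus 4 SD, starting fluorescence ratio at most library mean plus 5 SD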;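 note: more negative B-score means stronger inhibition of thallium flux through KCNK3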
KCNK9 block – blocks the human KCNK9 two-pore domain potassium channel; 1.2% of 310,000 active; AID 488922; HEK293 KCNK9, FluxOR thallium flux fluorescence; hits give low values; B-score at 10 µM; Q9NPC2;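 active = ratio B-score over 3 SD below the library mean, with starting fluorescence within 5 SD of its mean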;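 note: negative B-score means less thallium flux so channel inhibition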
Target sequence (Q9NPC2 whole entry, looked up, the tested form may be a part): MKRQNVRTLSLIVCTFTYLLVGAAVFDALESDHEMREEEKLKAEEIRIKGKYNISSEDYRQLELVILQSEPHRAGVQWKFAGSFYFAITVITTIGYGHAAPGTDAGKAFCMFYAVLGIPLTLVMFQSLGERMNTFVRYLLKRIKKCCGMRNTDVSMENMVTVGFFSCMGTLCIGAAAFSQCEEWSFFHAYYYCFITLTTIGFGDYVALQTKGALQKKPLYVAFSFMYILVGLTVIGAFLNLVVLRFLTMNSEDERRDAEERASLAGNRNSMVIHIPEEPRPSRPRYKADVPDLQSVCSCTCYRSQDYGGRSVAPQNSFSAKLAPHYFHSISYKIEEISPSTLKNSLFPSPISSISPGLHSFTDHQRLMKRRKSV
KCNK3 inh conf – confirmation of human KCNK3 two-pore domain potassium channel inhibitors; shares compounds with KCNK3 inh; CHO-KCNK3 thallium flux, FluxOR fluorescence; 0% buffer, 100% carvedilol maximal block; ratio percent of control, % at 10 µM; 99% of 2,400 active; AID 651638;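 active = ratio percent of control, averaged over triplicates, above buffer control mean plus 5 SD, cut at about 64% in these data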;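 note: ratio is the fluorescence rise from min to max over baseline after thallium stimulus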
KCNK3 uninduced – counter-screen for KCNK3 inhibitors: effect in non-induced cells; shares compounds with KCNK3 inh; non-induced KCNK3 parental cells, FluxOR thallium flux; hits give low values; thallium flux ratio (lower = more inhibition) at 10 µM; 40% of 2,400 active;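 active = thallium flux ratio, averaged over three wells, more than 5 SD below the buffer control mean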;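 note: host cells are CHO cells without KCNK3 induction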
Numbers stand for hits; – = inactive; · = no result shown. The list is not random: actives were taken first. Their share in the collection is about 3.1%.

SMILES	KCNQ1 inh	hERG rescue	KCNQ1 pot	KCNK3 inh	KCNK9 block	KCNK3 inh conf	KCNK3 uninduced
COC(=O)c1ccccc1NC(=O)N1CCN(c2ccc(F)cc2)CC1	–	–	–	-10.7	–	112.0	–
CN(Cc1nc2ccccc2c(=O)[nH]1)C(=O)c1ccc(S(=O)(=O)N2CCCC2)cc1	·	·	·	–	·	·	·
CC(C)C(NC(=O)C1CCCCC1)C(=O)NCCc1ccccc1 (stereo not given)	–	–	–	–	–	·	·
O=C(Nc1cccc(-c2cn3cccnc3n2)c1)c1cccs1	–	–	–	–	–	·	·
CCOC(=O)c1sc2nc(C)nc(NCc3ccc(F)cc3)c2c1C	–	–	–	-10	–	116	0.15
CCOC(=O)c1ccccc1NC(=O)COC(=O)c1ccc(OCC(=O)N2CCOCC2)c(OCC)c1	·	·	·	–	·	·	·
CN(C)CCCN1C(=O)c2oc3ccc(F)cc3c(=O)c2C1c1cccnc1 (stereo not given)	–	–	–	–	–	·	·
COc1ccc2cc(N3CCCC3=O)ccc2c1	·	·	·	–	·	·	·
Cc1cccc(C(=O)NCC(=O)OCCOc2ccccc2Cl)c1	–	–	–	-9.14	–	86.3	–
Cc1ccc2nc(N/N=C\c3ccc([N+](=O)[O-])o3)nc(-c3ccccc3)c2c1	7	–	–	-11	-6.9	147	0.087
CCOC(=O)CN1NC2(CCC(C)CC2)NC1=S (stereo not given)	–	–	–	–	–	·	·
COc1ccc(CCNc2oc(COc3ccccc3)nc2C#N)cc1	–	–	–	–	–	·	·
Cc1cc(C)c(NC(=O)/C(=C/c2ccco2)c2ccccc2)c(C)c1	–	–	–	-9	–	108	–
COc1ccc(CNn2c(-c3cccs3)nc3ccccc3c2=O)cc1OC	–	–	–	-9.3	–	91	–
C[C@]12C(=O)N(c3ccc(Cl)cc3)C(=O)N1[C@@H]1c3ccccc3OC[C@@H]1[C@H]2c1ccccc1	–	–	–	–	–	·	·
N#Cc1ccc(-c2ccc(OCC(O)CN3CCCCC3)cc2)cc1 (stereo not given)	–	–	–	–	–	·	·
C=CCn1c(SCC(=O)N(C(C)CC)C2CCS(=O)(=O)C2)nc2ccccc2c1=O (stereo not given)	·	·	·	–	·	·	·
COc1ccc(OC)c(NC(=S)N2c3ccccc3CC2C)c1 (stereo not given)	–	–	–	-9.09	–	105.0	–
CCOc1ccc(C2C(C#N)=C(N)Oc3cc(O)ccc32)cc1OCC (stereo not given)	–	–	–	-9.3	–	99	–
CC(CNC(=O)CN(C)CC(=O)Nc1ccccc1Br)c1ccccc1 (stereo not given)	·	·	·	–	·	·	·
CCOc1ccc(NC(=O)CC(Cc2cc(C)cc(C)c2)C(=O)O)cc1 (stereo not given)	–	–	–	–	–	·	·
O=C(Nc1ccc(Oc2ccccc2)nc1)C1CCN(Cc2cccc(F)c2)CC1	–	–	–	–	–	·	·
O=C(Nc1cc(C(F)(F)F)ccc1Cl)c1ccncc1	–	–	–	–	–	·	·
COc1cccc(NC(=O)[C@H](C)NC(=O)N2CCn3c2nc2ccccc23)c1	–	–	–	–	–	·	·
Cc1ccc(N(C)S(=O)(=O)c2cccc(C(=O)NCC(c3ccco3)N3CCCC3)c2)cc1 (stereo not given)	·	·	·	–	·	·	·
SMILES	KCNQ1 inh	hERG rescue	KCNQ1 pot	KCNK3 inh	KCNK9 block	KCNK3 inh conf	KCNK3 uninduced
Cc1cc2oc(=O)cc(CN(C)Cc3ccccc3F)c2cc1Cl	–	–	–	-12	–	118	0.14
Cc1ccc(C(=O)Nc2cccc3cccnc23)cc1C	–	–	–	-9.91	–	94.7	–
Cc1ccc(NC(=S)N(Cc2ccco2)C(C)c2cccs2)c(Cl)c1 (stereo not given)	–	–	–	-11	–	101	–
COc1ccccc1NOC(=O)CCOc1ccccc1	·	·	·	–	·	·	·
Cc1ccccc1OCCCn1c(=O)sc2ccccc21	–	–	–	-9.6	–	94	–
CSc1cccc(NC(=O)/C=C/c2cccc(Cl)c2)c1	11	–	–	-11	–	128	0.16
Cc1nc(N2CCCCC2)c2c(C)c(C(=O)Nc3cccc(C(F)(F)F)c3)sc2n1	13	–	–	-11	–	124	0.12
O=C(Nc1ccccc1)c1sccc1Oc1ccc([N+](=O)[O-])cc1F	–	–	–	-8.97	–	112.7	–
CC(=O)Nc1cccc(NC(=O)c2ccccc2OCc2ccccc2)c1	–	–	–	-10.1	–	111.0	–
CC(C)S(=O)(=O)N1CCN(c2ccnc3cc(Cl)ccc23)CC1	–	–	–	–	–	·	·
CN(Cc1ccccc1)c1oc(COc2ccccc2F)nc1C#N	–	–	–	-13.2	–	115.3	0.144
Cc1csc2ncnc(N3CCN(C(=O)Nc4ccc(OC(F)(F)F)cc4)CC3)c12	–	–	–	-9.74	–	108.7	0.157
O=C(Nc1ccccc1N1CCN(c2ccccc2)CC1)c1ccccc1	–	–	–	-9.54	–	113.3	0.132
C=CCn1c(C)cc(C(=O)COc2ccc(N(C)S(=O)(=O)c3ccc(NC(C)=O)cc3)cc2)c1C	·	·	·	-12	·	105	–
CCN(CC)S(=O)(=O)c1ccc(NC(=O)CSc2ncnc3ccccc23)cc1	–	–	–	–	–	·	·
COc1ccc(-c2[nH]ncc2N=Nc2cc(C)cc(C)c2)cc1	–	–	–	–	–	·	·
Cc1onc(-c2ccccc2)c1C(=O)NC(C)CCc1ccccc1 (stereo not given)	–	–	–	–	–	·	·
CCOc1nc(CC(C)C)c2c(c1C#N)CC(C)(C)OC2	–	–	–	-9	–	111	–
COc1ccccc1CN1CCc2c([nH]c3ccccc23)C1	–	–	–	–	–	·	·
COc1ccc(OC)c(/C=C/C(=O)c2ccc(Cl)cc2)c1	–	–	–	-10.4	-6.93	120.3	0.155
CCN(CC(=O)Nc1ccc(C)c(S(=O)(=O)N2CCOCC2)c1)Cc1ccccc1	–	–	–	–	–	·	·
Cc1cc(=O)oc2cc(NC(=O)c3ccccc3OC(F)F)ccc12	–	–	–	-11	–	105	–
O=C(CN1CCOCC1)NNC(=O)c1ccc(Cl)cc1	·	·	·	–	·	·	·
C=CCSc1nnc(CCc2ccccc2)n1N	·	·	·	–	·	·	·
O=C(CSc1ncccn1)NCc1ccc(Cl)cc1	–	–	–	–	–	·	·
COc1ccc(CNc2oc(COc3ccccc3)nc2C#N)cc1	–	–	–	-8.9	–	117	0.16
CCOC(=O)N1CCC(N2Cc3cccc(C(=O)NC(C)c4ccc5c(c4)OCCO5)c3C2=O)CC1 (stereo not given)	–	–	–	-13	–	101	–
COc1cccc(NC(=O)c2ccccc2F)c1	·	·	·	–	·	·	·
Cc1cccc(N2CCN(C(=O)CNC(=O)Cc3ccccc3)CC2)c1C	·	·	·	–	·	·	·
CCOc1ccc(S(=O)(=O)n2nc(C)c(S(=O)(=O)N3CCOCC3)c2C)cc1	–	–	–	–	–	·	·
